Experiments:
[1] = test system: HeLa; test: Cytotoxicity against human HeLa cells assessed as viability at 5 uM after 48 hrs by MTT method relative to control; assay type: functional; details: read-out: Activity
Outline: (§1)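 Cells treated 48 h with compound at final 5 µM. Viability was read as mitochondrial dehydrogenase activity by MTT and expressed as % of the 100% DMSO control. Values are mean ± s.d. from two experiments.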

[2] = Cytotoxicity against human MCF7AZ cells assessed as viability at 5 uM after 48 hrs by MTT method relative to control; assay type: functional; details: MCF7/AZ, read-out: Activity; outline: as §1
[3] = test system: Jurkat; test: Cytotoxicity against human Jurkat cells assessed as viability at 5 uM after 48 hrs by MTT method relative to control; assay type: functional; details: read-out: Activity; outline: as §1
[4] = test system: Jurkat; test: Induction of apoptosis in human Jurkat cells at 5 uM by flow cytometric annexin-V/propidium iodide assay; assay type: functional, cell-based; details: TDE = time-dependent effect
Outline: (§2)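 Jurkat cells were treated for 12, 24, 36 or 48 h against a DMSO control. Apoptosis was scored by flow cytometry after annexin-V/propidium iodide staining.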

[5] = test system: Jurkat; test: Induction of apoptosis in human Jurkat cells at 5 uM after 48 hrs by flow cytometric annexin-V/propidium iodide assay; assay type: functional; outline: as §2
[6] = test system: Jurkat; test: Induction of apoptosis in human Jurkat cells at 50 uM by flow cytometric annexin-V/propidium iodide assay; assay type: functional, cell-based; details: TDE = time-dependent effect
Outline: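 Human T-cell leukemia Jurkat cells were exposed to compound alongside a DMSO control and harvested after 12, 24, 36 and 48 hours. Apoptosis was read by flow cytometry after annexin-V and propidium iodide staining.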

[7] = test system: Jurkat; test: Induction of apoptosis in human Jurkat cells at 50 uM after 48 hrs by flow cytometric annexin-V/propidium iodide assay; assay type: functional; outline: as §2
[8] = Cytotoxicity against human MCF7AZ cells assessed as viability at 50 uM after 48 hrs by MTT method relative to control; assay type: functional; details: MCF7/AZ, read-out: Activity
Outline: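 MCF7-AZ cells were exposed 48 h to compound at final 50 µM. Viability was read as mitochondrial dehydrogenase activity by MTT, relative to DMSO control.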

| SMILES | viability at 5 µM [1] [%] | viability at 5 µM [2] [%] | viability at 5 µM [3] [%] | Activity [4] | Activity [5] [%] | Activity [6] | Activity [7] [%] | viability at 50 µM [8] [%] |
| --- | --- | --- | --- | --- | --- | --- | --- | --- |
| Cc1n[nH]c2c1C(c1ccc(Cl)c(Cl)c1)C1=C(COC1=O)N2 (stereo not given) | 88 | 56 | 71 |  |  |  |  |  |
| Cc1n[nH]c2c1C(c1cccc(Cl)c1)C1=C(COC1=O)N2 (stereo not given) | 43 | 54 | 76 |  |  |  |  |  |
| Cc1n[nH]c2c1C(c1cccs1)C1=C(COC1=O)N2 (stereo not given) | 82 | 98 | 74 |  |  |  |  |  |
| Cc1n[nH]c2c1C(c1ccncc1)C1=C(COC1=O)N2 (stereo not given) | 94 | 100 | 92 |  |  |  |  |  |
| Cc1n[nH]c2c1C(c1ccc(C3C4=C(COC4=O)Nc4[nH]nc(C)c43)cc1)C1=C(COC1=O)N2 (stereo not given) | 56 | 99 | 96 |  |  |  |  |  |
| Cc1nc2ccccc2nc1C1C2=C(COC2=O)Nc2[nH]nc(C)c21 (stereo not given) | 72 | 100 | 97 |  |  |  |  |  |
| Cc1n[nH]c2c1C(c1ccccc1)C1=C(COC1=O)N2 (stereo not given) | 74 | 84 | 87 |  |  |  |  |  |
| COc1cc([C@H]2C3=C(COC3=O)Nc3cc4c(cc32)OCO4)cc(OC)c1OC | 54 | 52 | 54 |  |  |  |  |  |
| COc1cc(C2C3=C(COC3=O)Nc3[nH]nc(C)c32)cc([N+](=O)[O-])c1O (stereo not given) | 78 | 89 | 90 |  |  |  |  |  |
| COc1cc2c(cc1OC)[C@@H](c1cc(OC)c(OC)c(OC)c1)C1=C(COC1=O)N2 | 53 | 58 | 35 |  |  |  |  |  |
| Cc1n[nH]c2c1C(c1ccccc1[N+](=O)[O-])C1=C(COC1=O)N2 (stereo not given) | 71 | 99 | 64 |  |  |  |  |  |
| Cc1n[nH]c2c1C(c1ccc(Br)cc1)C1=C(COC1=O)N2 (stereo not given) | 62 | 92 | 90 |  |  |  |  |  |
| COc1ccc(C2C3=C(COC3=O)Nc3[nH]nc(C)c32)cc1OC (stereo not given) | 73 | 95 | 88 |  |  |  |  |  |
| Cc1n[nH]c2c1C(c1c(C)nc3sccn13)C1=C(COC1=O)N2 (stereo not given) | 84 | 100 | 85 |  |  |  |  |  |
| C=C(C)[C@@H]1CC=C(C2C3=C(COC3=O)Nc3[nH]nc(C)c32)CC1 (stereo not given in full) | 95 | 91 | 89 |  |  |  |  |  |
| Cc1n[nH]c2c1C(c1ccsc1)C1=C(COC1=O)N2 (stereo not given) | 98 | 100 | 82 |  |  |  |  |  |

| SMILES | viability at 5 µM [1] [%] | viability at 5 µM [2] [%] | viability at 5 µM [3] [%] | Activity [4] | Activity [5] [%] | Activity [6] | Activity [7] [%] | viability at 50 µM [8] [%] |
| --- | --- | --- | --- | --- | --- | --- | --- | --- |
| COc1cc(C2C3=C(COC3=O)Nc3[nH]nc(C)c32)cc(OC)c1OC (stereo not given) | 50 | 58 | 47 | tde | 70 |  |  |  |
| Cc1n[nH]c2c1C(c1cccc(Br)c1)C1=C(COC1=O)N2 (stereo not given) | 51 | 63 | 68 | tde | 70 |  |  |  |
| Cc1n[nH]c2c1C(c1cccc(F)c1)C1=C(COC1=O)N2 (stereo not given) | 99 | 76 | 84 |  |  |  |  |  |
| COc1cc([C@@H]2c3cc4c(cc3[C@@H](O[C@@H]3O[C@@H]5CO[C@@H](C)O[C@H]5[C@H](O)[C@H]3O)[C@H]3COC(=O)[C@H]23)OCO4)cc(OC)c1O [ETOPOSIDE] | 91 | 76 | 75 |  |  | tde | 70 | 57 |
| Cc1n[nH]c2c1C(c1ccc(OC(F)(F)F)cc1)C1=C(COC1=O)N2 (stereo not given) | 97 | 84 | 97 |  |  |  |  |  |
| CCOc1c(Br)cc(C2C3=C(COC3=O)Nc3[nH]nc(C)c32)cc1OC (stereo not given) | 52 | 49 | 28 |  |  |  |  |  |
| CSc1ccc(C2C3=C(COC3=O)Nc3[nH]nc(C)c32)cc1 (stereo not given) | 45 | 95 | 87 |  |  |  |  |  |
| COc1ccc(C2C3=C(COC3=O)Nc3[nH]nc(C)c32)cc1 (stereo not given) | 73 | 82 | 94 |  |  |  |  |  |
| COc1cc(C2C3=C(COC3=O)Nc3[nH]nc(C)c32)cc(Br)c1OC(C)=O (stereo not given) | 47 | 46 | 36 |  |  |  |  |  |
| Cc1n[nH]c2c1C(c1cc(Br)c(O)c(Br)c1)C1=C(COC1=O)N2 (stereo not given) | 58 | 60 | 58 |  |  |  |  |  |
| Cc1n[nH]c2c1C(c1ccccc1Br)C1=C(COC1=O)N2 (stereo not given) | 57 | 100 | 90 |  |  |  |  |  |
| Cc1n[nH]c2c1C(C)C1=C(COC1=O)N2 (stereo not given) | 70 | 97 | 78 |  |  |  |  |  |
| Cc1n[nH]c2c1C(c1ccc(N(C)C)c(Br)c1)C1=C(COC1=O)N2 (stereo not given) | 55 | 59 | 34 |  |  |  |  |  |
| Cc1n[nH]c2c1C(c1cnn(-c3ccccc3)c1Cl)C1=C(COC1=O)N2 (stereo not given) | 58 | 100 | 94 |  |  |  |  |  |
| COc1cc([C@@H]2c3cc4c(cc3[C@H](O)[C@H]3COC(=O)[C@H]23)OCO4)cc(OC)c1OC [PODOFILOX] | 19 | 55 | 18 | tde | 70 |  |  |  |
| Cc1n[nH]c2c1C(c1cccnc1)C1=C(COC1=O)N2 (stereo not given) | 69 | 96 | 88 |  |  |  |  |  |
